≈ marks a conversion by molar mass, not a printed value. Calls of active or inactive are those of the source. The rule behind the calls is not given here.
How the values were obtained:
[1] = Inhibition of SMS (unknown origin); set-up: species or system Homo sapiens
[2] = biological target: T1, Phosphatidylcholine:ceramide cholinephosphotransferase 2 (Homo sapiens, UniProt Q8NHU3); experiment: Inhibition of human recombinant C-terminal FLAG-tagged SMS2 expressed in Freestyle293 cell membrane using C14-phosphatidylcholineD72 and C17-ceramide pre-incubated for 60 mins followed by incubation with substrate for 30 mins measured by RapidFire/MS assay
T1 sequence (Q8NHU3 whole entry): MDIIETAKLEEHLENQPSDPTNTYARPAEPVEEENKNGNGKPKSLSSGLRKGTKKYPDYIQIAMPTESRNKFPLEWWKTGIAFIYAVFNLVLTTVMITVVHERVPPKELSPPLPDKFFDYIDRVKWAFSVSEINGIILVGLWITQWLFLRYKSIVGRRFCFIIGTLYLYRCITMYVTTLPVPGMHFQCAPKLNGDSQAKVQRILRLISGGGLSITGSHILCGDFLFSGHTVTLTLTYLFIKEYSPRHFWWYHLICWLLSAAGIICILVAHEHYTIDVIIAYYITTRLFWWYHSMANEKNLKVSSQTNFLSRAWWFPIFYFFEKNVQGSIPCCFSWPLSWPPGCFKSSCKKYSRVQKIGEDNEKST
How it was run: (§1)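 C-terminal FLAG-tagged full-length SMS (human SMS1, mouse SMS2, human SMS2) transiently expressed in FreeStyle293 cells for 2 days; total membranes isolated by ultracentrifugation. Enzyme (30 µg/mL) preincubated 60 min with compound, then reacted 30 min at room temperature. Buffer: KCl, 0.1% BSA, 0.03% NP-40 substitute, 1 mM DTT, 10% DMSO. Substrates: 50 µM C14-PC-D72 and 1 µM C17-ceramide. Stopped with 2-propanol/formic acid containing C17-SM internal standard. Product C17-SM-d13 measured by RapidFire SPE and positive SRM MS. % inhibition calculated from peak area ratios against vehicle and no-reaction controls.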

[3] = biological target: T2, Phosphatidylcholine:ceramide cholinephosphotransferase 2 (Mus musculus, UniProt Q9D4B1); experiment: Inhibition of mouse recombinant C-terminal FLAG-tagged SMS2 expressed in mammalian expression system using C14-phosphatidylcholineD72 and C17-ceramide pre-incubated for 60 mins followed by incubation with substrate for 30 mins measured by RapidFire/MS assay; how it was run: as §1
T2 sequence (Q9D4B1 whole entry): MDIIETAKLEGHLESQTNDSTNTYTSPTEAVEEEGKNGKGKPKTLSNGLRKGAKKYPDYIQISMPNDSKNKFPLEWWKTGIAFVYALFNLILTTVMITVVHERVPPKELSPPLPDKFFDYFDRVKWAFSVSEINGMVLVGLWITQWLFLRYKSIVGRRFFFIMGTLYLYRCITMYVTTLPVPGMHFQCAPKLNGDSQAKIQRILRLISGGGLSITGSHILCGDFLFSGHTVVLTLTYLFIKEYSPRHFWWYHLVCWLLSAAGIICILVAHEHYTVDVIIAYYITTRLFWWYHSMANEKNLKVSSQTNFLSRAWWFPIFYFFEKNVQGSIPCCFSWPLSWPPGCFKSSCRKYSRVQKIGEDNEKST

[4] = biological target: T3, Phosphatidylcholine:ceramide cholinephosphotransferase 1 (Homo sapiens, UniProt Q86VZ5); experiment: Inhibition of human recombinant C-terminal FLAG-tagged SMS1 expressed in mammalian expression system using C14-phosphatidylcholineD72 and C17-ceramide pre-incubated for 60 mins followed by incubation with substrate for 30 mins measured by RapidFire/MS assay; how it was run: as §1
T3 sequence (Q86VZ5 whole entry): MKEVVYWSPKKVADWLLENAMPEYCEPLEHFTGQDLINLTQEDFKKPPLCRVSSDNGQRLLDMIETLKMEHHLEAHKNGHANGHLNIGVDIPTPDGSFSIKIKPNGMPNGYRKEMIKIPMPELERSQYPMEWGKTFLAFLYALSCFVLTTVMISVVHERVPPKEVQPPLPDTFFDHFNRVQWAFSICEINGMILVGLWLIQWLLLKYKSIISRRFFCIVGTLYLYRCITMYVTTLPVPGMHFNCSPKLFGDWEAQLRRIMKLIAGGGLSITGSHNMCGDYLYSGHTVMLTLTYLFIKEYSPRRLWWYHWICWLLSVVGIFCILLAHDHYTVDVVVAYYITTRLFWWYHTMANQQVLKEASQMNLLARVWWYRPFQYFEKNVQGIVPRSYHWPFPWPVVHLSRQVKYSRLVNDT

[5] = Permeability of compound in buffer solution at pH 7.4 by PAMPA method; format: ADME; details: read-out: permeability
How it was run: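 Membrane permeability measured at pH 7.4.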

[6] = Aqueous solubility of DMSO dissolved compound in buffer solution at pH 6.8 by LC-MS/MS analysis; format: physicochemical
How it was run: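 Compound in DMSO added to aqueous buffer at pH 6.8 and incubated. Precipitate removed by filter-plate filtration; dissolved compound in filtrate quantified by LC/MS/MS.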

[7] = MRT in KK-AY/Ta mouse at 100 mg/kg, sc; format: ADME, organism-based; details: in vivo
How it was run: (§2)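 Single 100 mg/kg dose given orally or subcutaneously to KK-Ay/Ta mice. Plasma drug concentration followed to 24 h. […] MRT is the mean residence time.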

[8] = Cmax in KK-AY/Ta mouse at 100 mg/kg, po; format: ADME, organism-based; set-up: dose 100 mg/kg, route oral; details: in vivo; how it was run: as §2
[9] = Tmax in KK-AY/Ta mouse at 100 mg/kg, po; format: ADME, organism-based; details: in vivo; how it was run: as §2
[10] = Cmax in KK-AY/Ta mouse at 100 mg/kg, sc; format: ADME, organism-based; set-up: dose 100 mg/kg, route subcutaneous; details: in vivo; how it was run: as §2
Mus musculus [11] = experiment: In vivo inhibition of SMS2 in KK-AY/Ta mouse assessed as decrease in hepatic SM (22:00) levels at 200 mg/kg, po bid for 7 days measured after last dosing by LC/MS analysis; format: functional, organism-based
How it was run: (§3)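 Male KK-Ay/Ta mice, 10 weeks old, dosed orally or subcutaneously once or twice daily for 7 days; vehicle-treated controls. Livers removed under anesthesia the morning after the last dose. Tissue homogenized in isopropanol (100 mg/mL) by ball-mill and centrifuged; supernatant SM (22:0) measured by reverse-phase LC/MS.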

Mus musculus [12] = experiment: In vivo inhibition of SMS2 in KK-AY/Ta mouse assessed as decrease in hepatic SM (22:00) levels at 100 mg/kg, po qd for 7 days measured after last dosing by LC/MS analysis; format: functional, organism-based; how it was run: as §3
[13] = AUC (0 to 24 hrs) in KK-AY/Ta mouse at 100 mg/kg, sc; format: ADME, organism-based; set-up: time < 24 hr, dose 100 mg/kg, route subcutaneous; details: in vivo; how it was run: as §2
Mus musculus [14] = experiment: In vivo inhibition of SMS2 in KK-AY/Ta mouse assessed as decrease in hepatic SM (22:00) levels at 100 mg/kg, sc qd for 7 days measured after last dosing by LC/MS analysis; format: functional, organism-based; how it was run: as §3
[15] = Drug concentration in KK-AY/Ta mouse at 100 mg/kg, po measured upto 24 hrs; format: ADME, organism-based; details: in vivo, read-out: Drug uptake; how it was run: as §2
[16] = AUC (0 to 24 hrs) in KK-AY/Ta mouse at 100 mg/kg, po; format: ADME, organism-based; set-up: dose 100 mg/kg, time < 24 hr, route oral; details: in vivo; how it was run: as §2
[17] = MRT in KK-AY/Ta mouse at 100 mg/kg, po; format: ADME, organism-based; details: in vivo; how it was run: as §2
[18] = Drug concentration in KK-AY/Ta mouse at 100 mg/kg, sc measured upto 24 hrs; format: ADME, organism-based; details: in vivo, read-out: Drug uptake; how it was run: as §2
[19] = Tmax in KK-AY/Ta mouse at 100 mg/kg, sc; format: ADME, organism-based; details: in vivo; how it was run: as §2
Mus musculus [20] = experiment: In vivo inhibition of SMS2 in KK-AY/Ta mouse assessed as decrease in hepatic SM (22:00) levels at 200 mg/kg, sc bid for 7 days measured after last dosing by LC/MS analysis; format: functional, organism-based; how it was run: as §3

Row | Structure (SMILES) | IC50 [2] [nM] | IC50 [3] [nM] | IC50 [4] [nM] | Papp [5] [×10⁻⁶ cm/s] | solubility kinetic [6] [µg/mL] | further results
1 | S=C(S)OC1C[C@H]2C[C@@H]1[C@H]1CCC[C@@H]21 (some centres undefined) |  |  |  |  |  | IC50 [1]: > 100000 nM
2 | CN(Cc1cc(C(F)(F)F)cc(C(F)(F)F)c1)C(=O)c1c(OCCCC2CCCCC2)c2ccccc2n(C)c1=O | 480 | 190 | 14000 |  |  | 
3 | COc1cc(CN(C)C(=O)c2c(OCCCC3CCN(C(=O)OC(C)(C)C)CC3)c3cccnc3n(C)c2=O)cc(OC)c1 | 130 | 32 | 10000 | 24.1 | 7.3 (≈ 12 µM) | 
4 | CCOc1cc(CN(C)C(=O)c2c(OCCCC3CCN(C(=O)OC(C)(C)C)CC3)c3ccccc3n(C)c2=O)cc(OCC)c1 | 380 | 51 | 15000 | 27.5 | < 0.08 | 
5 | CN(Cc1cc(C(F)(F)F)cc(C(F)(F)F)c1)C(=O)c1c(OCCOCc2ccccc2)c2ccccc2n(C)c1=O | 380 | 590 | 22000 |  |  | 
6 | CN(Cc1cc(C(F)(F)F)cc(C(F)(F)F)c1)C(=O)c1c(OCCCC(F)(F)F)c2ccccc2n(C)c1=O | 120 | 240 | 25000 |  |  | 
7 | COc1cc(CN(C)C(=O)c2c(OCCCC3CCN(C(=O)OC(C)(C)C)CC3)c3cnccc3n(C)c2=O)cc(OC)c1 | 1600 | 340 | > 100000 | 26 | 33 (≈ 54.2 µM) | 
8 | CN(Cc1cc(C(F)(F)F)cc(C(F)(F)F)c1)C(=O)c1c(OCCCC2CCN(C(=O)OC3(C)CC3)CC2)c2cccnc2n(C)c1=O | 47 | 3 | 850 | 72.1 | < 0.3 | 
9 | CN(Cc1cc(C(F)(F)F)cc(C(F)(F)F)c1)C(=O)c1c(N2CCC(OCc3ccccc3)C2)c2ccccc2n(C)c1=O (centres undefined) | 610 | 660 | 15000 |  |  | 
10 | CN(Cc1cc(C(F)(F)F)cc(C(F)(F)F)c1)C(=O)c1c(N2CCCCC2)c2ccccc2n(C)c1=O | 11000 |  | > 100000 |  |  | 
11 | CN(Cc1cc(C(F)(F)F)cc(C(F)(F)F)c1)C(=O)c1c(OCCCc2ccccc2)c2ccccc2n(C)c1=O | 210 | 120 | 14000 |  |  | 
12 | CN(Cc1cc(C(F)(F)F)cc(C(F)(F)F)c1)C(=O)c1c(OCCCC2CCN(C(=O)OC(C)(C)C)CC2)c2ccccc2n(C)c1=O | 30 | 7.7 | 3400 | 1.1 | < 0.16 | 
13 | CC(C)CCOc1c(C(=O)N(C)Cc2cc(C(F)(F)F)cc(C(F)(F)F)c2)c(=O)n(C)c2ccccc12 | 350 | 260 | > 100000 |  |  | 
14 | CCCOc1c(C(=O)N(C)Cc2cc(C(F)(F)F)cc(C(F)(F)F)c2)c(=O)n(C)c2ccccc12 | 2100 |  | > 100000 |  |  | 
15 | CN(Cc1cc(C(F)(F)F)cc(C(F)(F)F)c1)C(=O)c1c(N2CCCC2)c2ccccc2n(C)c1=O |  | 1100 | > 100000 |  |  | 
16 | COc1cc(CN(C)C(=O)c2c(OCCCC3CCN(C(=O)OC4(C)CC4)CC3)c3cccnc3n(C)c2=O)cc(C(F)(F)F)c1 | 45 | 2.2 | 2400 | 42.4 | 0.79 (≈ 1.23 µM) | MRT [7]: 9.4 h; Cmax [8]: 6500 ng/mL; Tmax [9]: 0.83 h; Cmax [10]: 700 ng/mL; inhibition (Mus musculus [11]): inactive; inhibition (Mus musculus [12]): inactive; AUC(0-t) at 24 h [13]: 12000 ng·h/mL; inhibition (Mus musculus [14]): Active; concentration at 24 h [15]: 7 ng/mL; AUC(0-t) at 24 h [16]: 18000 ng·h/mL; MRT [17]: 3 h; concentration at 24 h [18]: 230 ng/mL; Tmax [19]: 8 h; inhibition (Mus musculus [20]): Active
17 | COc1cc(CN(C)C(=O)c2c(OCCCC3CCN(C(=O)OC4(C)CC4)CC3)c3cccnc3n(C)c2=O)cc(OC)c1 | 300 | 14 | 18000 | 20 | 16 (≈ 26.4 µM) | 
18 | COc1cc(CN(C)C(=O)c2c(OCCCC3CCN(C(=O)OC(C)(C)C)CC3)c3ccccc3n(C)c2=O)cc(OC)c1 | 91 | 19 | 19000 | 29.5 | 1.8 (≈ 2.96 µM) | 

— ChEMBL document CHEMBL4627300, “Discovery of 1,8-naphthyridin-2-one derivative as a potent and selective sphingomyelin synthase 2 inhibitor” (Bioorg Med Chem, 2020)
